ChEMBL document CHEMBL3352570, “ST7612AA1, a thioacetate-ω(γ-lactam carboxamide) derivative selected from a novel generation of oral HDAC inhibitors” (J Med Chem, 2014)
pIC50: −log10 of the molar value.

Experiments:
[1] = Antitumor activity against human HCT116 cells xenografted in athymic nude mouse assessed as tumor volume inhibition at 100 mg/kg, po qd for 5 days a week for 3 weeks; assay type: functional; details: HCT-116
Method in brief: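 Female athymic nude mice, 5–6 weeks old, were inoculated sc in the right flank with 5 × 10⁶ exponentially growing tumor cells per 100 μL. Oral dosing once daily began 3 days after tumor injection, in Solutol HS15 diluted 1/20 in water. Tumor volume inhibition was calculated as TVI% = 100 − [(mean TV treated/mean TV control) × 100].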

Histone deacetylase 8 = molecular target: T1, Histone deacetylase 8 (Homo sapiens, UniProt Q9BY41); test: Inhibition of HDAC8 (unknown origin) using fluorogenic tetrapeptide RHK(Ac)K(Ac) substrate by fluorescence assay
T1 sequence (Q9BY41 whole entry): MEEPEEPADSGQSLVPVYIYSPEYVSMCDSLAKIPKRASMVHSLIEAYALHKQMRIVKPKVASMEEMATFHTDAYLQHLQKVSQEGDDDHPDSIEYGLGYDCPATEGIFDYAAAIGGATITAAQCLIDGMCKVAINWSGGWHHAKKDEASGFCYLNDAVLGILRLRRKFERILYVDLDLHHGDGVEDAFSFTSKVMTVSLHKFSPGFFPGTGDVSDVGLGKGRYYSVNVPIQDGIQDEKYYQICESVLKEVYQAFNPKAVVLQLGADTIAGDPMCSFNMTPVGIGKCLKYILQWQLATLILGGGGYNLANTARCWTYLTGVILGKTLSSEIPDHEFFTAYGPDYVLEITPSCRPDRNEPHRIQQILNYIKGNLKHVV

Mus musculus = test: Toxicity in human HCT116 cells xenografted athymic nude mouse assessed as body weight loss at 100 mg/kg, po qd for 5 days a week for 3 weeks; assay type: organism-based, HCT-116; set-up: dose 100 mg/kg, route oral; details: in vivo
Method in brief: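 Nude mice (female, athymic, 5–6 weeks) carried sc right-flank xenografts of 5 × 10⁶ cells per 100 μL. Oral treatment once daily started 3 days after inoculation.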

[2] = Efflux ratio of permeability from apical to basolateral side to basolateral to apical side of human Caco2 cells in presence of digoxin; assay type: ADME, cell-based; details: caco-2
Method in brief: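 Caco-2 AB/BA flux ratio measured with digoxin coincubated with test and reference compounds. Means of at least three experiments.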

Histone deacetylase 1 = Histone deacetylase 1 (Homo sapiens, UniProt Q13547); test: Inhibition of HDAC1 (unknown origin) using fluorogenic tetrapeptide RHKK(Ac) substrate by fluorescence assay
Histone deacetylase 3 = Histone deacetylase 3 (Homo sapiens, UniProt O15379); test: Inhibition of HDAC3 (unknown origin) using fluorogenic tetrapeptide RHKK(Ac) substrate by fluorescence assay
Histone deacetylase 2 = Histone deacetylase 2 (Homo sapiens, UniProt Q92769); test: Inhibition of HDAC2 (unknown origin) using fluorogenic tetrapeptide RHKK(Ac) substrate by fluorescence assay
Histone deacetylase 2, sequence (Q92769 whole entry): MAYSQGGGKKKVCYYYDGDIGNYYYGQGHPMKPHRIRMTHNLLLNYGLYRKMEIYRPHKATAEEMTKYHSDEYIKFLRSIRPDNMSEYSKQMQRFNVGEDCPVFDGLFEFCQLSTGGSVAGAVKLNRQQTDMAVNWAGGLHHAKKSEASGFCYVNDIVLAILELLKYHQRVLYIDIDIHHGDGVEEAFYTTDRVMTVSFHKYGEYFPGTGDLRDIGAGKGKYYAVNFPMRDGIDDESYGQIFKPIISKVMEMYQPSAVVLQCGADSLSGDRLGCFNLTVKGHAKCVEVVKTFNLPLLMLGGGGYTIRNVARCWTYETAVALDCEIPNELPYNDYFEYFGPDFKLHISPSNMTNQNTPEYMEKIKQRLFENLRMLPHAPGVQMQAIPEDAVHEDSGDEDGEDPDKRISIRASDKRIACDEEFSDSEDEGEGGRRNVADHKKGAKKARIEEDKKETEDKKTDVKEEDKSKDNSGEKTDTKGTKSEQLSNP

Histone deacetylase 3, sequence (O15379 whole entry): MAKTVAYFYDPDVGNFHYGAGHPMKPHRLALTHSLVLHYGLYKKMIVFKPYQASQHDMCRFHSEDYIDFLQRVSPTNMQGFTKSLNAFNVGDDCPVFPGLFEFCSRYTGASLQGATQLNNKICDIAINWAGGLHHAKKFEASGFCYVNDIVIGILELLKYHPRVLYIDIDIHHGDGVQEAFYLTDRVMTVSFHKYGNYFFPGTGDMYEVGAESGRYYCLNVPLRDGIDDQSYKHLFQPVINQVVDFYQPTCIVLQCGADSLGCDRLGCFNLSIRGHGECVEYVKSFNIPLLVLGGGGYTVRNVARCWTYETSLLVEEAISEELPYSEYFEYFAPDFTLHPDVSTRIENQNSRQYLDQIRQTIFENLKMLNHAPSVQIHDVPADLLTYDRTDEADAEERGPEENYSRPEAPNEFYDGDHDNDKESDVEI
Histone deacetylase 1, sequence (Q13547 whole entry): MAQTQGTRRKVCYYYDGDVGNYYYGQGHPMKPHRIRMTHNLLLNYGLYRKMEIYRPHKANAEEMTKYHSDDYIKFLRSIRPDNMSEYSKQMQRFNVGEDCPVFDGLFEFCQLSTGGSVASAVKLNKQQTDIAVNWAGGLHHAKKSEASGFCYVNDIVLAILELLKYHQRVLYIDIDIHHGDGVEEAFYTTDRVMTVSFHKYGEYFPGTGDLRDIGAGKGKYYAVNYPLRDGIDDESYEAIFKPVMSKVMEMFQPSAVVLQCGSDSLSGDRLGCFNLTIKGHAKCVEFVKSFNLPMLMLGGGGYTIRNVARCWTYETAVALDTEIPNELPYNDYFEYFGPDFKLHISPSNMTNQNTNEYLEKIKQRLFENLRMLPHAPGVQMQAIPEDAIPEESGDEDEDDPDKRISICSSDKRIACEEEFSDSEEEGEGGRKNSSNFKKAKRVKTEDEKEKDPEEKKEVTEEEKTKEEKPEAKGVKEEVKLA

SMILES: O=C1CC[C@@H](C(=O)N[C@H](CCCCCS)C(=O)Nc2ccccc2)N1
- inhibition in vivo at 100 mg/kg [1]: 27%
- pIC50 (Histone deacetylase 8): 6.55
- Activity (Mus musculus): 3%
- Ratio [2]: 3.6
- pIC50 (Histone deacetylase 1): 7.89
- pIC50 (Histone deacetylase 3): 8.30
- pIC50 (Histone deacetylase 2): 7.11
